Measured values from article PMC2862791 (Journal of controlled release : official journal of the …, 2010).

Assays:
3T3-L1 cells [1] = experiment: Cellular uptake and intracellular localization by confocal microscopy; assay type: cell-based; details: 6-FAM-tagged ASO, 24 h; for cellular uptake, control group: non-differentiated control (Con) cells
Outline: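 Control or normoxic-differentiated 3T3-L1 cells were detached at day 4 after induction and re-seeded on chambered coverglass at 70% confluency. After about 20 h, cells were given 6-FAM (3′)-labelled ASO conjugate, or equivalent ASO or ionic complex, for 24 h without serum deprivation. After a PBS wash, live cells were imaged by laser-scanning confocal microscopy (water immersion ×60, 37 °C, 5% CO2).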

3T3-L1 cells [2] = experiment: Cell cytotoxicity; assay type: cell-based; details: MTT, 24 h
Outline: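 3T3-L1 cells were differentiated under hypoxia (100 μM CoCl2 in differentiation medium, refreshed every 2 days) and treated for 24 h at 37 °C with the test compound, at 1.5 μg/μl ASO equivalent. MTT (5 mg/ml in complete DMEM) was then added for 5 h. Formazan was dissolved in DMSO and absorbance read. Viability (%) = OD(sample)/OD(control) × 100.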

Row | Substance | cellular uptake, control group (3T3-L1 cells [1]) | cellular uptake, differentiation group under normoxia (3T3-L1 cells [1]; differentiation under normoxia (D)) | cell viability under hypoxia compared to that of control (3T3-L1 cells [2]; differentiation under hypoxia, 1.5 μg/μl ASO) | concentration showing significant cell toxicity (3T3-L1 cells [2]; non-differentiated control 3T3-L1 cells, AS-L containing 0-10 μg/μl of ASO)
1 | MMO: PS modified mismatch-HIF1α-oligonucleotide, 5’-GTGATCCCCTGCTCTTGCCGT-3’ (GTGATCCCCTGCTCTTGCCGT; all phosphorothioate, sugars by position and methylation of C not given here) [reference compound] | unable to internalize into cells |  |  | 
2 | ASO: PS modified antisense-HIF1α-oligonucleotide, 5’-ACAACGCGGGCACCGATTCGCCATG-3’ (antisense ACAACGCGGGCACCGATTCGCCATG; all phosphorothioate, sugars by position and methylation of C not given here) | unable to internalize into cells | unable to internalize into cells | statistically indistinguishable | ≥ 2 µg/µL
